The nature of assay [1]: Inhibition of bocillin FL binding to penicillin-susceptible Streptococcus pneumoniae OC 8865 penicillin-binding protein 2x. The gist of the method: (§1)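 Whole S. pneumoniae cells were used rather than isolated membranes. Cells were competed with drug and then labeled with Bocillin FL, and PBP bands were visualized by fluorescence imaging. IC50 is the drug concentration that inhibits Bocillin FL binding to each PBP by 50% relative to a no-drug control.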

Assay [2] in a line: Inhibition of bocillin FL binding to penicillin-susceptible Streptococcus pneumoniae OC 8865 penicillin-binding protein 2a. Summed up: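 S. pneumoniae OC 8865 PBPs assayed in whole cells; drug competition followed by Bocillin FL labeling and imaging of labeled PBPs. IC50 is 50% inhibition of Bocillin FL binding compared with a no-drug control.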
Assay [3] can be described thus: Inhibition of bocillin FL binding to penicillin-resistant Streptococcus pneumoniae OC 8819 penicillin-binding protein 2x. Summed up: as §1
The nature of assay [4]: Inhibition of bocillin FL binding to penicillin-resistant Streptococcus pneumoniae OC 8819 penicillin-binding protein 3. Summed up:
as §1

The subject of another assay is Streptococcus pneumoniae. In words: Antibacterial activity against penicillin-resistant Streptococcus pneumoniae OC 8819 by CLSI method. The class given is functional.
The target in assay [5] is T1, Penicillin-binding protein 1B (Pseudomonas aeruginosa, UniProt Q9X6W0).
T1 sequence (Q9X6W0 whole entry): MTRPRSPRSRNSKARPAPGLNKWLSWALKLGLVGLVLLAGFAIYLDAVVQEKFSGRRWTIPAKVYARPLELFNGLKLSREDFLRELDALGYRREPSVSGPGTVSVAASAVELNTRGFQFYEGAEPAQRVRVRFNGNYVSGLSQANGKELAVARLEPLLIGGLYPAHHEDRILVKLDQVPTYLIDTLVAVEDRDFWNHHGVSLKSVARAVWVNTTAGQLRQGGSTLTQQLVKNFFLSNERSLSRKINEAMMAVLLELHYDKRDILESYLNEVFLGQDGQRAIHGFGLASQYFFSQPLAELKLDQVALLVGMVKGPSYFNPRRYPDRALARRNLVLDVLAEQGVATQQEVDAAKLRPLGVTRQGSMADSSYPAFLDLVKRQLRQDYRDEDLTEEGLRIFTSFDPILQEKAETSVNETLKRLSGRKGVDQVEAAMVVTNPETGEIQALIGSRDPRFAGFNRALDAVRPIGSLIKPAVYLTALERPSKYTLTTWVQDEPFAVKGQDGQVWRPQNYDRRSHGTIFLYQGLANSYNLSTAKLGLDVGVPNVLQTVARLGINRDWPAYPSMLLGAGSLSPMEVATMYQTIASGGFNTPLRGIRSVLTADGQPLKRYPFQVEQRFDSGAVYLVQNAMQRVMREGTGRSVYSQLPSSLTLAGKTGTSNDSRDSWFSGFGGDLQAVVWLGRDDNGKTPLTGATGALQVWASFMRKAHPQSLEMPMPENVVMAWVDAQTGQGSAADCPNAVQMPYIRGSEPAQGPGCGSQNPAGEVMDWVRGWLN
Nature of the assay: Inhibition of bocillin FL binding to Pseudomonas aeruginosa PAO1 penicillin-binding protein 1b. Summed up:
(§2)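 Isolated P. aeruginosa PAO1 PBPs; drug added at 10 concentrations, 0.06 μg/ml to 32 μg/ml, before Bocillin FL labeling. Labeled PBPs imaged. IC50 is the drug level cutting Bocillin FL binding by 50% versus a no-drug sample.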

The nature of assay [6]: Inhibition of bocillin FL binding to Pseudomonas aeruginosa PAO1 penicillin-binding protein 1a. The gist of the method: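 P. aeruginosa PAO1 PBPs were isolated and competed with 10 drug concentrations from 0.06 μg/ml to 32 μg/ml before Bocillin FL labeling. Bands were detected by fluorescence imaging. IC50 was taken as 50% inhibition of Bocillin FL binding versus the no-drug sample.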

In assay [7] the target is T2, Penicillin-binding protein 2 (Pseudomonas aeruginosa, UniProt Q9X6V3).
T2 sequence (Q9X6V3 whole entry): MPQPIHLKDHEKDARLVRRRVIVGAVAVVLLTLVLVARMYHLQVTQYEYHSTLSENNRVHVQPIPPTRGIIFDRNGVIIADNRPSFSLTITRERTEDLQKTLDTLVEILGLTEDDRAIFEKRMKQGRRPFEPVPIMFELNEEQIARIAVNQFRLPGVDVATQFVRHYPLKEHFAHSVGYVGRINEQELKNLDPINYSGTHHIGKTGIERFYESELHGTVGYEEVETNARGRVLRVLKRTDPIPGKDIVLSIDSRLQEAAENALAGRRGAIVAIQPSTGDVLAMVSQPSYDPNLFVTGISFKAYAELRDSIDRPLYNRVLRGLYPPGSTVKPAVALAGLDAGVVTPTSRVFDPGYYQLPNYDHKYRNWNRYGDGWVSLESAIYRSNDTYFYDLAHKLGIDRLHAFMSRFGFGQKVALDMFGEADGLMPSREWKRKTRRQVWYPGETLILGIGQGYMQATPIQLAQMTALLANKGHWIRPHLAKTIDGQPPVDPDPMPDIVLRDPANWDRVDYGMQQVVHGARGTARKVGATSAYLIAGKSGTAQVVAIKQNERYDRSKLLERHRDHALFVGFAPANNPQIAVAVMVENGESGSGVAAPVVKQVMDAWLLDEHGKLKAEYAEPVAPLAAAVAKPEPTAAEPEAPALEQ
In words: Inhibition of bocillin FL binding to Pseudomonas aeruginosa PAO1 penicillin-binding protein 2. Summed up: as §2

The target in assay [8] is T3, Penicillin-binding protein 3 (Staphylococcus aureus, UniProt Q5D1F0).
T3 sequence (Q5D1F0 whole entry): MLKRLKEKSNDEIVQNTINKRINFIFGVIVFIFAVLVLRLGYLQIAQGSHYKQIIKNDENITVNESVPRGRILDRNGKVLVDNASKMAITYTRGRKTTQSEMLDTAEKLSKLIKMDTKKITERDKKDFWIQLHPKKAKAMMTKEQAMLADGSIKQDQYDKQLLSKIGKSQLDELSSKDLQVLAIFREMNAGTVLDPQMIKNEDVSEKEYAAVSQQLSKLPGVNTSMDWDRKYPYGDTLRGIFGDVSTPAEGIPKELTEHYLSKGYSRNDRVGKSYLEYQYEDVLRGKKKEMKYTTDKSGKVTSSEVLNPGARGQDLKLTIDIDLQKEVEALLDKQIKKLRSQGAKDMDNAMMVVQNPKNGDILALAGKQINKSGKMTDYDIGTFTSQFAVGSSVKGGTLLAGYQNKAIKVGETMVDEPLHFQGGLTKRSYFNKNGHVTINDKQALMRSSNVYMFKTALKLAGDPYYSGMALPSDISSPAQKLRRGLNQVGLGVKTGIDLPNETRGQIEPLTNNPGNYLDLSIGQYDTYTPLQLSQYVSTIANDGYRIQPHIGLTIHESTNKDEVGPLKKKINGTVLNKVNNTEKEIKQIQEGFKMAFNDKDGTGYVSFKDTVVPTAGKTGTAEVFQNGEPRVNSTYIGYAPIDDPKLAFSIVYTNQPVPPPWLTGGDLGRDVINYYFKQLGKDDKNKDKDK
Nature of the assay: Inhibition of bocillin FL binding to methicillin-susceptible Staphylococcus aureus ATCC 29213 penicillin-binding protein 3. Summed up:
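Isolated S. aureus ATCC 29213 PBPs exposed to drug over 0.001 μg/ml to 50 μg/ml, followed by Bocillin FL labeling and fluorescence imaging. IC50 is 50% inhibition of Bocillin FL binding relative to no-drug control.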

A short description of assay [9]: Inhibition of bocillin FL binding to penicillin-susceptible Streptococcus pneumoniae OC 8865 penicillin-binding protein 1a. Summed up:
as §1

Values after ≈ are worked out from the molar mass of the structure shown.

As usually defined, the IC50 is the concentration that inhibits the measured activity by half. A higher IC50 goes with weaker potency in that assay. Broadly, the MIC is the smallest concentration in the dilution series that meets the test's criterion for growth inhibition. A lower MIC goes with inhibition by little substance. For the compound `Nc1nc(/C(=N/O)C(=O)N[C@@H]2C(=O)N3C(C(=O)O)=C(/C=C4\CCN([C@@H]5CCNC5)C4=O)CS[C@H]23)ns1` [CEFTOBIPROLE], the IC50 is 0.01 µg/mL (≈ 0.0187 µM) in assay [1]; 0.03 µg/mL (≈ 0.0561 µM) in assay [2]; 1 µg/mL (≈ 1.87 µM) in assay [3]; 0.01 µg/mL (≈ 0.0187 µM) in assay [4]; 0.935 µM in [5]; 0.1 µg/mL (≈ 0.187 µM) in assay [6]. In addition, the results for the IC50 in assay [7], in assay [8] and in assay [9] were 5.61 µM, 0.0935 µM and 0.03 µg/mL (≈ 0.0561 µM), respectively. In the assay with Streptococcus pneumoniae, this compound gave an MIC of 1 µg/mL (≈ 1.87 µM).
Take `CO/N=C(\C(=O)N[C@@H]1C(=O)N2C(C(=O)O)=C(CSc3nc(=O)c(O)nn3C)CS[C@H]12)c1csc(N)n1` (stereo in doubt) [CEFTRIAXONE]: the IC50 is 0.03 µg/mL (≈ 0.0541 µM) in assay [1]; 0.1 µg/mL (≈ 0.18 µM) in [2]; 8 µg/mL (≈ 14.4 µM) in [3]; 0.01 µg/mL (≈ 0.018 µM) in assay [4]; 1.8 µM in [8]; 0.01 µg/mL (≈ 0.018 µM) in assay [9]. Further, in the assay on Streptococcus pneumoniae, the MIC worked out at 8 µg/mL (≈ 14.4 µM).
On to `CC(C)(O/N=C(\C(=O)N[C@@H]1C(=O)N2C(C(=O)[O-])=C(C[n+]3ccccc3)CS[C@H]12)c1csc(N)n1)C(=O)O` [CEFTAZIDIME], for which the IC50 in assay [5] was 9.15 µM; in [6], 0.2 µg/mL (≈ 0.366 µM); in [7] it was above 58.5 µM.

Source of the values: ChEMBL document CHEMBL1157359, “Binding of ceftobiprole and comparators to the penicillin-binding proteins of Escherichia coli, Pseudomonas aeruginosa, Staphylococcus aureus, and Streptococcus pneumoniae” (Antimicrob Agents Chemother, 2007).
